Results as given in ChEMBL document CHEMBL4043223, “Structure-activity relationship study of small molecule inhibitors of the DEPTOR-mTOR interaction” (Bioorg Med Chem Lett, 2017).
Calls of active or inactive are those of the source. The calls are words filed in the database; no cut-off is given here.

Experiments:
RPMI-8226 [1] = test: Cytotoxicity against human RPMI8226 cells after 48 hrs by MTT assay; type: functional, cell-based; settings: RPMI-8226, 48 h
How it was run: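 MTT in RPMI-8226 cells: 1–2 × 10^4 cells per well in complete medium, exposed 48 h to a range of compound concentrations. MTT reduction to formazan read at 570 nm. Quadruplicate wells per group; OD given as % of DMSO-only control set at 100%. IC50 taken from the concentration series.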

MM1.S = test: Cytotoxicity against human MM1S cells after 48 hrs by MTT assay; type: functional, cell-based
How it was run: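 MM1.S myeloma cells (DEPTOR-over-expressing) in 48 h MTT: 1–2 × 10^4 cells per well, graded compound concentrations, formazan at 570 nm. Quadruplicate wells; survival as % of DMSO control; IC50 derived from the concentration range.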

[2] = Therapeutic index, ratio of IC50 for PBL (unknown origin) to IC50 for human RPMI8226 cells
How it was run: (§1)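 Normal peripheral blood lymphocytes tested head-to-head with 8226 myeloma cells in 48 h MTT assays. […] Therapeutic index = IC50(PBL)/IC50(8226).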

[3] = molecular target: DEP domain-containing mTOR-interacting protein (Homo sapiens) (UniProt Q8TB45); test: Inhibition of mTOR binding to DEPTOR in human RPMI8226 cells assessed as increase in mTORC1-associated p70 phosphorylation at […] after 6 hrs by Western blot analysis; type: cell-based
PBL = test: Cytotoxicity against PBL (unknown origin) after 48 hrs by MTT assay; type: cell-based; how it was run: as §1
RPMI-8226 [4] = test: Induction of apoptosis in human RPMI8226 cells assessed as caspase3 activation at 0.12 to 2 uM after 48 hrs by cytofix/cytoperm staining based flow cytometry; type: functional, cell-based
How it was run: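 Caspase-3 flow cytometry 48 h after drug exposure of 8226 cells. 10^6 cells washed in PBS, fixed and permeabilized in cytofix/cytoperm, stained 30 min with PE-conjugated anti-active-caspase-3 (1:5 dilution). % apoptosis = drug-treated minus DMSO-control positives; mean ± SD, n = 4.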

[5] = molecular target: DEP domain-containing mTOR-interacting protein (Homo sapiens) (UniProt Q8TB45); test: Inhibition of mTOR binding to DEPTOR in human RPMI8226 cells assessed as increase in mTORC1-associated p70 phosphorylation at 1 uM after 6 hrs by Western blot analysis; type: cell-based
How it was run: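 8226 cells exposed 6 h to compound, DMSO in untreated controls. Lysates run on 12.5% SDS-PAGE, transferred to PVDF, probed for phospho- and total p70. Densitometric phospho/total ratio expressed as fold versus parent compound B set at 1; mean ± SD, n = 4.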

[6] = molecular target: DEP domain-containing mTOR-interacting protein (Homo sapiens) (UniProt Q8TB45); test: Inhibition of DEPTOR in human RPMI8226 cells assessed as upregulation of mTORC1-dependant p21 expression at 0.5 to 2 uM after 6 hrs by Western blot analysis; type: cell-based
[7] = molecular target: DEP domain-containing mTOR-interacting protein (Homo sapiens) (UniProt Q8TB45); test: Inhibition of mTOR binding to DEPTOR in human RPMI8226 cells assessed as decrease in AKT phosphorylation at […] residue by Western blot analysis; type: cell-based
RPMI-8226 [8] = test: Induction of apoptosis in human RPMI8226 cells assessed as caspase3 activation in presence of mTOR inhibitor pp242 by cytofix/cytoperm staining based flow cytometry; type: functional, cell-based
[9] = molecular target: DEP domain-containing mTOR-interacting protein (Homo sapiens) (UniProt Q8TB45); test: Inhibition of mTOR binding to DEPTOR in human RPMI8226 cells assessed as increase in mTORC2-associated AKT phosphorylation at S473 residue by Western blot analysis; type: cell-based
[10] = molecular target: DEP domain-containing mTOR-interacting protein (Homo sapiens) (UniProt Q8TB45); test: Inhibition of mTOR binding to DEPTOR in human RPMI8226 cells assessed as increase in mTORC1-associated S6 phosphorylation by Western blot analysis; type: cell-based
[11] = molecular target: DEP domain-containing mTOR-interacting protein (Homo sapiens) (UniProt Q8TB45); test: Inhibition of mTOR binding to DEPTOR in human RPMI8226 cells assessed as increase in mTORC1-associated 4E-BP1 phosphorylation by Western blot analysis; type: cell-based
[12] = molecular target: DEP domain-containing mTOR-interacting protein (Homo sapiens) (UniProt Q8TB45); test: Inhibition of mTOR binding to DEPTOR in human RPMI8226 cells assessed as increase in mTORC2-associated SGK phosphorylation by Western blot analysis; type: cell-based
RPMI-8226 [13] = test: Cytotoxicity against human RPMI8226 cells after 48 hrs in presence of mTOR inhibitor pp242 by MTT assay; type: functional, cell-based
RPMI-8226 [14] = test: Cytotoxicity against RAPTOR knockdown human RPMI8226 cells at 0.12 to 1 uM after 48 hrs by MTT assay; type: functional, cell-based
How it was run: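 8226 cells infected with lentivirus carrying shRAPTOR or control shSCRAMBLE, knockdown confirmed by immunoblot. Cells then incubated with increasing compound concentrations; MTT read-out after 48 h, formazan at 570 nm, as % of DMSO control.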

[15] = molecular target: DEP domain-containing mTOR-interacting protein (Homo sapiens) (UniProt Q8TB45); test: Inhibition of mTOR binding to DEPTOR in human RPMI8226 cells at 0.5 uM treated 6 hrs followed by DEPTOR immunoprecipitation by immunoblotting analysis; type: cell-based
How it was run: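 Co-immunoprecipitation: 8226 cells treated 6 h with DMSO or 0.5 µM compound. DEPTOR immunoprecipitated; precipitates immunoblotted for DEPTOR and bound mTOR.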

Mus musculus [16] = test: Toxicity in mouse xenografted with human RPMI8226 cells assessed as effect on RBC level at 20 mg/kg, ip administered daily for 3 days measured post last dose; type: organism-based; settings: in vivo, 72 h
How it was run: (§2)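 Immunodeficient mice inoculated subcutaneously with 8226 myeloma cells. Once tumors reached 500 mm3, daily treatment at 20 mg/kg was started.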

Mus musculus [17] = test: Toxicity in mouse xenografted with human RPMI8226 cells assessed as effect on WBC level at 20 mg/kg, ip administered daily for 3 days measured post last dose; type: organism-based; settings: in vivo, 72 h; how it was run: as §2
Mus musculus [18] = test: Toxicity in mouse xenografted with human RPMI8226 cells assessed as effect on platelet level at 20 mg/kg, ip administered daily for 3 days measured post last dose; type: organism-based; settings: in vivo, 72 h; how it was run: as §2
RPMI-8226 [19] = test: Anti-tumor activity against human RPMI8226 cells xenografted in mouse assessed as reduction in tumor growth at 20 mg/kg, ip administered daily for 3 days measured post last dose; type: functional, organism-based; how it was run: as §2
Homo sapiens = species on record: Homo sapiens; test: Activation of mTORC1 in DEPTOR knockdown human RPMI8226 cells assessed as increase in p70 phosphorylation
How it was run: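 DEPTOR silenced in 8226 cells by shRNA lentivirus, with shScramble-transfected cells as control. Cells drug-treated, then p70 phosphorylation assessed by immunoblot.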

Chain of DEP domain-containing mTOR-interacting protein (Homo sapiens) (Q8TB45 whole entry, the tested form may be a part): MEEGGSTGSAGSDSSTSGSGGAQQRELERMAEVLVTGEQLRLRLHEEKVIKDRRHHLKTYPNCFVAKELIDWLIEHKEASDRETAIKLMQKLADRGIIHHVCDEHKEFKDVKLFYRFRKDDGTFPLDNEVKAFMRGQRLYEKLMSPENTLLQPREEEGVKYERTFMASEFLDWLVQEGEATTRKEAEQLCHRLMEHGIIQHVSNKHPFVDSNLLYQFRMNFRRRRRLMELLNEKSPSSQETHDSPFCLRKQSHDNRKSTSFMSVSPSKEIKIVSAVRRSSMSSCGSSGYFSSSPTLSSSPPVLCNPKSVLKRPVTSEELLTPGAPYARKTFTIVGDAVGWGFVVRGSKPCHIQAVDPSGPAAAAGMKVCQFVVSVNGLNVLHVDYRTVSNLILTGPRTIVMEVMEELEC

## CN(C)N=C1C(Cl)=C(Cl)C(Cl)=C1Cl
RPMI-8226 [1]
  IC50: 1300 to 3000 nM
MM1.S
  IC50: > 3000 nM

## C#CC(C)(C)OC(=O)NN=C1C(Cl)=C(Cl)C(Cl)=C1Cl
RPMI-8226 [1]
  IC50: > 5000 nM

## NN=c1c2ccccc2oc2ccccc12
RPMI-8226 [1]
  IC50: > 5000 nM
MM1.S
  IC50: > 5000 nM

## CC(C)(C)OC(=O)NN=C1c2ccccc2-c2ccccc21
RPMI-8226 [1]
  IC50: > 5000 nM
MM1.S
  IC50: > 5000 nM

## ClC1=C(Cl)C(Cl)=C(Cl)C1=NN(c1ccccc1)c1ccccc1
RPMI-8226 [1]
  IC50: > 3000 nM
MM1.S
  IC50: > 3000 nM

## O=C(c1ccc(F)cc1)N(N=C1C(Cl)=C(Cl)C(Cl)=C1Cl)C(=O)c1ccc(F)cc1
[2]
  Ratio IC50: 10
RPMI-8226 [1]
  IC50: 200 to 250 nM
[3]
  inhibition: Active
MM1.S
  IC50: 300 nM
PBL
  IC50: 2 µM
RPMI-8226 [4]
  Activity: Active
[5]
  inhibition: Active
[6]
  inhibition: Active

## CC(C)(C)OC(=O)NN=C1C(Cl)=C(Cl)C(Cl)=C1Cl
[7]
  inhibition: Active
RPMI-8226 [8]
  Activity: inactive
[9]
  inhibition: Active
[2]
  Ratio IC50: 45.5
RPMI-8226 [1]
  IC50: 100 to 110 nM
[10]
  inhibition: Active
[3]
  inhibition: Active
[11]
  inhibition: Active
MM1.S
  IC50: 600 nM
[12]
  inhibition: Active
RPMI-8226 [13]
  Activity: inactive
PBL
  IC50: 5 µM
RPMI-8226 [14]
  Activity: inactive
[15]
  inhibition: Active
RPMI-8226 [4]
  Activity: Active
[5]
  inhibition: Active
[6]
  inhibition: Active

## COC1(OC)C(Cl)=C(Cl)C(Cl)=C1Cl
RPMI-8226 [1]
  IC50: > 5000 nM

## Fc1cccc(NN=C2C(Cl)=C(Cl)C(Cl)=C2Cl)c1
RPMI-8226 [1]
  IC50: 500 to 600 nM
MM1.S
  IC50: 1500 nM

## COc1cccc(NN=C2C(Cl)=C(Cl)C(Cl)=C2Cl)c1
RPMI-8226 [1]
  IC50: > 3000 nM
MM1.S
  IC50: > 3000 nM

## FC(F)(F)c1cccc(NN=C2C(Cl)=C(Cl)C(Cl)=C2Cl)c1
Mus musculus [16]
  Activity: Non-Toxic
Mus musculus [17]
  Activity: Non-Toxic
[7]
  inhibition: Active
RPMI-8226 [8]
  Activity: inactive
[9]
  inhibition: Active
[2]
  Ratio IC50: 136
RPMI-8226 [1]
  IC50: 110 to 170 nM
[10]
  inhibition: Active
[3]
  inhibition: Active
[11]
  inhibition: Active
MM1.S
  IC50: 1000 nM
Mus musculus [18]
  Activity: Non-Toxic
[12]
  inhibition: Active
RPMI-8226 [13]
  Activity: inactive
PBL
  IC50: 15 µM
RPMI-8226 [14]
  Activity: inactive
RPMI-8226 [19]
  Activity: Active
[15]
  inhibition: Active
Homo sapiens
  Activity: inactive
RPMI-8226 [4]
  Activity: Active
[5]
  inhibition: Active
[6]
  inhibition: Active

## Cc1ccc(C(=O)N(N=C2C(Cl)=C(Cl)C(Cl)=C2Cl)C(=O)c2ccc(C)cc2)cc1
RPMI-8226 [1]
  IC50: 500 nM
MM1.S
  IC50: 500 nM

## CC(=O)NN=C1C(Cl)=C(Cl)C(Cl)=C1Cl
RPMI-8226 [1]
  IC50: 1000 nM

## CC(C)(C)C(=O)NN=C1C(Cl)=C(Cl)C(Cl)=C1Cl
[2]
  Ratio IC50: 14
RPMI-8226 [1]
  IC50: 90 to 120 nM
[3]
  inhibition: Active
MM1.S
  IC50: 2000 nM
PBL
  IC50: 1.25 µM
RPMI-8226 [4]
  Activity: Active
[5]
  inhibition: Active
[6]
  inhibition: Active
